The source of these data is PubChem BioAssay.

What is called viability is a read-out of living cells in per cent, often relative to untreated cells. As usually defined, the inhibition is the relative decrease from the control value, in per cent.

Unmarked numbers belong to inactive results. Records with an inconclusive call do not appear. Active and inactive are the calls of the source.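 The calls were made as follows, unless noted: active = growth inhibition above 25% in both replicates, a cutoff set 3 SD above the mean; inconclusive = above 25% in only one replicate; inactive = the rest.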

Experiment [1] can be described thus: S. cerevisiae growth inhibition in permissive medium (OD615), pilot counter-assay for S. cerevisiae lifespan shortening project, permissive growth control (AID 705). Conditions: OD615, 24 h, at 10 µM, active compounds read high. Put shortly:
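Timing: 24 h exposure, 30 °C / Material: Saccharomyces cerevisiae strain carrying genetically modified DeaD replicative-lifespan system / Signal: OD at 615 nm / Compound: 10 µM single dose, 0.25% DMSO / Medium: SC raffinose/galactose permissive medium / Evaluation: reduction in yeast growth (OD615)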

A short description of experiment [2]: S. cerevisiae growth inhibition in restrictive medium, OD615, pilot screen, restrictive growth control, yeast lifespan reduction project (AID 706;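 active = growth inhibition above a set limit, 3 SD over mean compound inhibition, in both replicates, cut at about 43% in these data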;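 also: modified DeaD lifespan yeast strain shifted to restrictive glucose medium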). Particulars: OD615, 48 h, at 10 µM, active compounds read high. Put shortly:
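System: Engineered S. cerevisiae DeaD strain | Detection: OD615 | Buffer or medium: CSMM-D glucose medium | Doses: 10 µM compound, 0.25% DMSO | Timing: 4 h pre-growth plus 48 h compound exposure, 30 °C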

Experiment [3] is described as follows: doxorubicin toxicity protection in MRP-1 cells – H69AR cells, CellTiter-Glo, duplicate, MRP-1 activator project, pilot screen (AID 807;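 active = viability increase at or above a cutoff of the median across tested compounds plus 3 SD, cut at about 8.5% in these data, passing the limit was not always enough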;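 also: compound pretreatment 18-22 h then 72 h combined with doxorubicin; 0% = doxorubicin alone and 100% = vehicle without doxorubicin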). Conditions: H69AR viability with doxorubicin, CellTiter-Glo luminescence; at 10 µM; active compounds read high. (Cellular ATP, detected with luciferase, serves as a proxy for viable cell number.)
Experiment [4] in a line: viability of HCT116 without oncogenic beta-catenin – human colon tumor cells, pilot screen (AID 823;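 active = cell viability at or below a set limit in both duplicate runs, the limit being the all-compound median minus 4 SD, cut at about 23% in these data, passing the limit was not always enough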;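 also: 0% = wells killed by 20 µM Hyamine and 100% = untreated DMSO cell wells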). Particulars: HCT116 beta-catenin knockout viability, CellTiter-Glo, 60 h; at 10 µM; active compounds read low.
Experiment [5] can be described thus: viability of PTEN-null HCT116 cells – cell-based, HCT116 clonal line, CellTiter-Glo, pilot screen (AID 824;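 active = viability at or below 27.92% in each of two runs, the all-compound median minus 4 SD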;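 also: 0% = 20 µM Hyamine control and 100% = vehicle cell control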). Particulars: HCT116 PTEN-deleted viability, 60 h, at 10 µM, active compounds read low.
The nature of experiment [6]: RAM pathway blockade in budding yeast – dse1pr::URA3 reporter, 5-FOA selection, pilot screen (AID 869;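 active = inhibition over a set limit, the all-compound mean plus 3 SD, in both replicate runs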;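 also: 0% = DMSO wells with no growth and 100% = 10 µM 1-NA-PP1 with full growth; RAM network block rescues cells from 5-FOA so hits raise OD615 growth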). Particulars: S. cerevisiae dse1pr::URA3 5-FOA growth, OD615, 2 d; at 10 µM; active compounds read high; strain carries analog-sensitive mutant Cbk1 kinase.
Experiment [7] can be described thus: RAM signaling pathway blockade in yeast – S. cerevisiae, Pdr1DBD-CYC8 efflux-inhibited sensitized strain, primary screen (AID 1298;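 active = RAM network inhibition above 8.4% in each of two replicates, 3 SD over the compound average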;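 also: 0% = DMSO untreated cells without growth and 100% = 10 µM 1-NA-PP1 full growth; higher means more yeast growth rescued from 5-FOA killing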). Particulars: S. cerevisiae cbk1-as DSE1-URA3 strain, 5-FOA growth OD615, 2 d; at 50 µM; active compounds read high.

For `Cc1cccc(-n2ncc3c(N(C)Cc4ccccc4)ncnc32)c1`, the growth inhibition in experiment [1] is -2.16%; in experiment [2], -0.895%. Moreover, in experiment [3], the viability increase was 5.35%. Besides, the viability was 109% in experiment [4] and 88.7% in experiment [5]. In experiment [6], the inhibition is 0.7%. Besides, the RAM network inhibition in experiment [7] is 4.33%.
For `CCCOC(=O)c1ccc(NC(=O)C2C3C=CC(O3)C2C(=O)O)cc1` (stereo unspecified), the growth inhibition in experiment [1] is -8.39%; in experiment [2], -22.8%. In addition, the viability increase in experiment [3] is -1.49%. The viability in experiment [4] is 101%; in experiment [5] it was 95.4%. Besides, in experiment [6], the inhibition is 1.27%. Further, the RAM network inhibition in experiment [7] was 0.36%.
In the case of `Cc1noc(NS(=O)(=O)c2ccc(NC(=O)COc3ccc(Cl)cc3Cl)cc2)c1C`, the values for the growth inhibition in experiment [1] and in experiment [2] were -2.93% and 10.8%, respectively. Further, the viability increase in experiment [3] was -0.49%. In addition, the figures for the viability in experiment [4] and in experiment [5] were 100% and 98.6%, respectively. In experiment [6], the inhibition is 2.39%. In addition, in experiment [7], the RAM network inhibition is 7.51%.
As for `COC(=O)c1ccc(NC(=O)c2cnc3scc(C)n3c2=O)cc1`, the values for the growth inhibition in experiment [1] and in experiment [2] were -9.29% and -13.3%, respectively. In experiment [3], the viability increase is 1.67%. The viability in experiment [4] was 101%; in experiment [5], 95.8%. In addition, the inhibition in experiment [6] is 0.345%. In addition, in experiment [7], the RAM network inhibition is 2.36%.
`COC(=O)c1c(N2C(=O)CCC2=O)sc2c1CCCC2`: the growth inhibition is -1.48% in experiment [1] and 0.535% in experiment [2]. Further, in experiment [3], the viability increase was -2.89%. In addition, the viability in experiment [4] is 102%; in experiment [5] it was 93.4%. The inhibition in experiment [6] is 1.26%. Moreover, the RAM network inhibition in experiment [7] was -1.57%.
`CCn1c(CNC(=O)C(C)(C)C)nc2ccccc21`: the growth inhibition is -13.2% in experiment [1] and -10.8% in experiment [2]. Besides, the viability increase in experiment [3] is -1.1%. In addition, the viability in experiment [4] is 104%; in experiment [5], 101%. The inhibition in experiment [6] was 1.73%. For the same compound, the RAM network inhibition in experiment [7] is 1.9%.
On to `CC(=O)c1cccc(NC(=O)C2CCN(S(=O)(=O)c3ccc(F)cc3)CC2)c1`, for which the figures for the growth inhibition in experiment [1] and in experiment [2] were -6.23% and 1.16%, respectively. Moreover, the viability increase in experiment [3] was -2.82%. The viability was 92% in experiment [4] and 93.5% in experiment [5]. Further, in experiment [6], the inhibition is 3.66%. In addition, the RAM network inhibition in experiment [7] was 5.67%.
As to `CSCCC1(C(=O)O)NC(c2ccccc2O)C2C(=O)N(C(C)C)C(=O)C21` (stereo unspecified), the values for the growth inhibition in experiment [1] and in experiment [2] were 2.37% and 11.6%, respectively. Further, in experiment [3], the viability increase is -1.09%. Moreover, the figures for the viability in experiment [4] and in experiment [5] were 102% and 94.7%, respectively. Besides, in experiment [6], the inhibition was 0.875%. Also, the RAM network inhibition in experiment [7] was 3.49%.
For the compound `O=C1C2CCCN2C(c2ccccc2F)N1c1cccc(Cl)c1` (stereo unspecified), the growth inhibition in experiment [1] is 1.87%; in experiment [2], 1.65%. In experiment [3], the viability increase was -0.32%. Also, the viability is 97.8% in experiment [4] and 102% in experiment [5]. Moreover, the inhibition in experiment [6] is -0.43%. Besides, the RAM network inhibition in experiment [7] is 1.7%.
As for `CCCc1ccc(Oc2c(-c3ccc(O)c(C)c3O)n[nH]c2C)cc1`, the growth inhibition in experiment [1] is 93.6% (active); in experiment [2], 87.5% (active). For the same compound, in experiment [3], the viability increase is -2.16%. Besides, the figures for the viability in experiment [4] and in experiment [5] were 72.3% and 74.3%, respectively. In addition, in experiment [6], the inhibition is -2.1%. In addition, in experiment [7], the RAM network inhibition is -1.26%.
As to `CCN(c1ccccc1)c1cc(C)nc2nc(C)nn12`, the growth inhibition in experiment [1] is -17%; in experiment [2], -3.25%. In addition, the viability increase in experiment [3] was -3.84%. The viability in experiment [4] is 106%; in experiment [5] it was 96.7%. Also, in experiment [6], the inhibition was 1.6%. Moreover, in experiment [7], the RAM network inhibition was 4.74%.
Take `COc1ccc(C2=NOC(C(=O)Nc3c(C)n(C)n(-c4ccccc4)c3=O)C2)cc1OC` (stereo unspecified): the growth inhibition is -9.01% in experiment [1] and -7.64% in experiment [2]. The viability increase in experiment [3] was 1.69%. Moreover, the viability in experiment [4] was 102%; in experiment [5] it was 106%. The inhibition in experiment [6] was 0.4%. Also, the RAM network inhibition in experiment [7] was 4.75%.
As to `CSc1nc(C)nc2c1c(=O)n(C)c(=O)n2C`, the growth inhibition is 9.37% in experiment [1] and 6.23% in experiment [2]. Moreover, the viability increase in experiment [3] is -1.42%. The values for the viability in experiment [4] and in experiment [5] were 108% and 94.2%, respectively. In addition, the inhibition in experiment [6] is 0.68%. In addition, in experiment [7], the RAM network inhibition is 0.26%.
`Nc1c(C(=O)NCc2cccnc2)sc(=S)n1-c1ccccc1`: the growth inhibition is 11.3% in experiment [1] and 25.7% in experiment [2]. For the same compound, in experiment [3], the viability increase was -1.61%. Also, the viability was 90.3% in experiment [4] and 83.6% in experiment [5]. In addition, in experiment [6], the inhibition is 2.5%. In addition, the RAM network inhibition in experiment [7] is 2.58%.
In the case of `CCOc1cc(C2CC(=O)NC(SCC)=C2C#N)ccc1O` (stereo unspecified), the growth inhibition is -16.8% in experiment [1] and -5.38% in experiment [2]. The viability increase in experiment [3] is -1.97%. Moreover, the viability in experiment [4] was 107%; in experiment [5] it was 92.6%. Moreover, in experiment [6], the inhibition was 1.97%. Moreover, the RAM network inhibition in experiment [7] was 0.15%.
Turning to `CCOC(=O)C1=C(C)NC(=O)NC1c1ccc(OCC(=O)Nc2ccccc2)c(OC)c1` (stereo unspecified), the figures for the growth inhibition in experiment [1] and in experiment [2] were -2.03% and -26%, respectively. Besides, in experiment [3], the viability increase is -1.88%. Moreover, the viability is 102% in experiment [4] and 95% in experiment [5]. Besides, the inhibition in experiment [6] was 2.01%. In addition, in experiment [7], the RAM network inhibition was 0.32%.
Turning to `Brc1[nH]nc2ccccc12`, the growth inhibition in experiment [1] is -1.23%; in experiment [2], 5.22%. The viability increase in experiment [3] is -3.24%. Further, the viability in experiment [4] is 96.7%; in experiment [5] it was 94.9%. In experiment [6], the inhibition is 0.28%. In addition, the RAM network inhibition in experiment [7] was 0.05%.
As for `O=C(Cn1cc2c(n1)CCCC2)NCCCN1CCCC1`, the growth inhibition was -3.79% in experiment [1] and 4.09% in experiment [2]. The viability increase in experiment [3] is 0.07%. The viability is 105% in experiment [4] and 99.3% in experiment [5]. Further, the inhibition in experiment [6] is -0.37%. In addition, in experiment [7], the RAM network inhibition was 1.62%.
